According to PubChem BioAssay:
Activity calls are given as the source filed them.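 The calls were made as follows, unless noted: active = inhibition of the reporter signal at or above 50%; inactive = inhibition below 50%.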

Assays:
[1] = inhibitors of TNFa-induced NFkB p65 translocation, primary screen, imaging, HUVEC, MLSMR starter and 10KST1 sets (AID 438;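 active = inhibition above 20% together with a positive visual image hit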;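 also: compound added about 3h40 before a 20 min TNFalpha stimulation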;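 as to inhibition: signal is the nuclear over cytoplasmic p65 intensity ratio per well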); settings: HUVEC TNFa-induced p65 nuclear translocation; cell count: measured here: nuclei count (cytotoxicity indicator), at 2.08 µM; inhibition: at 2 µM, stronger effect = higher value, 0% TNFa-plus-vehicle, 100% no-TNFa wells
[2] = inhibitors of mutant huntingtin aggregation, primary screen, imaging, exon1htt(103Q)mCFP cells, high-content imaging (AID 483;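 active = visual image review flags a hit and inhibition of aggregation exceeds 20%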;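 also: compound exposure lasted 3 days before fixation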;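 as to nuclei count: percent of the per-plate median nuclei count of sample wells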); settings: exon1htt(103Q)mCFP cell line, aggregate imaging, at 2 µM; inhibition of aggregation: stronger effect = higher value; nuclei count: measured here: cell count, toxicity
[3] = inhibitors of E-selectin induction by TNFa, primary screen, imaging, HUVEC, immunofluorescence, MLSMR starter and 10KST1 sets (AID 487;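 active = visually confirmed hit in the image check and inhibition above 20%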;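 as to inhibition: signal is fraction of cell area covered by stained E-selectin grains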;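 as to nuclei count: 100% = median nuclei count of all wells on the same plate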); settings: HUVEC TNFalpha-induced E-selectin immunofluorescence imaging, at 2 µM; inhibition: stronger effect = higher value; nuclei count: measured here: cell number, toxicity
[4] = biological target: Voltage-gated potassium channel subunit beta-2 (Rattus norvegicus) (UniProt P62483); assay: KvBeta enzyme negative modulators, primary screen, biochemical, NADPH fluorescence (AID 622;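 active = fluorescence slope higher than the sample average by over 3 SD, cut at about -0.22 in these data, passing the limit was not always enough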;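 also: slope of raw intensity against log time taken from 70 to 1610 s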); settings: recombinant KvBeta, 4-cyanobenzaldehyde reduction, at 10 µM, stronger effect = higher value
Chain of Voltage-gated potassium channel subunit beta-2 (Rattus norvegicus) (P62483 whole entry, looked up): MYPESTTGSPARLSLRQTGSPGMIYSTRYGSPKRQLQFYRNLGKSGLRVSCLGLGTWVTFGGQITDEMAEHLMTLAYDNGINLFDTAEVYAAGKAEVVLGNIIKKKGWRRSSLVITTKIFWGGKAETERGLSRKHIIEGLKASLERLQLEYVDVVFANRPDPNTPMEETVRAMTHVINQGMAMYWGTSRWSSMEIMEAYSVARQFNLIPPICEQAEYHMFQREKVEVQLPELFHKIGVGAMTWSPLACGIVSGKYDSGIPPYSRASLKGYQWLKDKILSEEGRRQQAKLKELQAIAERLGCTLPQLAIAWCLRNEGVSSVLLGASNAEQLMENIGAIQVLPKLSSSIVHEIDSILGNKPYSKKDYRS

[5] = biological target: Voltage-gated potassium channel subunit beta-2 (Rattus norvegicus) (UniProt P62483); assay: KvBeta positive modulators, primary screen, biochemical, NADPH fluorescence (AID 623;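 active = NADPH fluorescence slope more negative than the mean of all samples by about 3 SD, 99.7% confidence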;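 also: fluorescence intensity change per second fitted from 20 to 320 s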); settings: Recombinant KvBeta, NADPH fluorescence decrease slope, 10 min; at 10 µM; stronger effect = lower value
[6] = biological target: Muscarinic acetylcholine receptor M4 (Homo sapiens) (UniProt P08173); assay: compounds altering M4/GIRK thallium flux, either direction, primary screen, M4 allosteric agonist project, cell-based, HEK293 M4/GIRK, BTC-AM (AID 625;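 active = fluorescence slope after compound addition differing from the mean of all tested samples at 99.7% confidence, mostly higher but some lower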;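 also: thallium influx through GIRK channels coupled to M4 in HEK293 cells with BTC-AM dye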); settings: at 10 µM, actives lie on both sides
Chain of Muscarinic acetylcholine receptor M4 (Homo sapiens) (P08173 whole entry, looked up): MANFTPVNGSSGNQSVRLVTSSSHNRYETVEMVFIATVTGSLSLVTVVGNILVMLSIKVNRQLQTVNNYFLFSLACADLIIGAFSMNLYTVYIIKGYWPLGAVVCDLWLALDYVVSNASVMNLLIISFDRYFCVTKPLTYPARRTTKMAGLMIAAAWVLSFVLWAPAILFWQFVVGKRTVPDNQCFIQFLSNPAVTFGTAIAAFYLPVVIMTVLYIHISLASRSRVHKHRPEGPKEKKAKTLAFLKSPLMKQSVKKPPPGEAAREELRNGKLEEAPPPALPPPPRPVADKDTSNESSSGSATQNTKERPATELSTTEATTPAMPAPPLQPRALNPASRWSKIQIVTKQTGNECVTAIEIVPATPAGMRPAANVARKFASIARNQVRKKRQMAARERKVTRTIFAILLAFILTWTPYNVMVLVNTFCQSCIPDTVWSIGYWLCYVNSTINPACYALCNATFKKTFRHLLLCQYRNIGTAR
Summary of the method: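 Material: M4/GIRK1/GIRK2 stable HEK293 cell line. Medium: pH 7.3 thallium assay buffer. Dosing: single compound concentration, 10 µM final. Schedule: 1 h dye loading, 2 min kinetic read. Measured by: kinetic fluorescence with BTC-AM dye. Read-out: post-addition slope, 15–24 s, of baseline-normalized fluorescence. Benchmarks: carbachol and DMSO controls.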

[7] = inhibitors of Sendai virus-induced IRF3 signaling, primary screen, TLR/RLR signaling modifier project, cell-based, Sendai virus stimulus, luciferase, 10K MLSCN set (AID 602276;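 active = inhibition at or above 50% at 10 µM; inactive = inhibition below 50%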;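 also: firefly luciferase from ISG56 promoter only with Renilla not read in this screen; 0% = Sendai virus plus DMSO and 100% = medium plus DMSO without virus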); settings: HEK293 RL24 IRF3 luciferase reporter, at 10 µM, stronger effect = higher value
[8] = inhibitors of poly I:C-induced TLR3 signaling, primary screen, cell-based, poly I:C stimulus, luciferase, 10K MLSCN set (AID 602277); settings: HEK293-TLR3 RL24 IRF3 luciferase reporter, at 10 µM, stronger effect = higher value

SMILES | cell count [1] | inhibition [1] | inhibition of aggregation [2] | nuclei count [2] [%] | inhibition [3] | nuclei count [3] [%] | fluorescence slope [4] | NADPH fluorescence slope [5] | fluorescence slope [6] | inhibition [7] | inhibition [8]
CCN1C(=O)N(CC)C2C1N(C(C)=O)C(=O)N2C(C)=O (stereo not drawn) | 373 | 3.7% (inactive) | 0.2% (inactive) | 115 | -9.3% (inactive) | 117 | -0.579 (inactive) | -6.5e-05 (inactive) | 0.0074 (inactive) | 13.4% (inactive) | 16.9% (inactive)
COC(=O)c1[nH]c(C)c(/C(O)=C2\C(=O)C(=O)N(CCN(C)C)C2c2ccccc2OC)c1C (stereo not drawn) | 472 | -8% (inactive) | 10.7% (inactive) | 106 | -33.4% (inactive) | 103 | -0.326 (inactive) | -1.8e-05 (inactive) | 0.00598 (inactive) | -8.53% (inactive) | 2.66% (inactive)
CC(C)(C)C(=O)Oc1cc(N)n(S(=O)(=O)c2ccccc2)n1 | 228 | -0.3% (inactive) | -1.1% (inactive) | 109 | -24.6% (inactive) | 129 | -0.52 (inactive) | -5.6e-05 (inactive) | 0.00539 (inactive) | -12% (inactive) | -7.53% (inactive)
CC1C(O)=C(c2nc3ccccc3[nH]2)C(=N)N1c1ccccc1 (stereo not drawn) | 331 | 2.2% (inactive) | -12.9% (inactive) | 103 | -1.7% (inactive) | 104 | -0.482 (inactive) | -2.5e-05 (inactive) | 0.00621 (inactive) | -3.95% (inactive) | -41% (inactive)
O=S(=O)(NCCc1csc(-c2ccccc2)n1)c1ccc2c(c1)OCCO2 | 363 | -13.3% (inactive) | 2.9% (inactive) | 108 | 29.5% (inactive) | 76.2 | -0.622 (inactive) | 1e-06 (inactive) | 0.00312 (inactive) | 14.6% (inactive) | 9.91% (inactive)
CCOC(=O)CNC(=O)Cn1cnc2c(nnn2-c2cccc(Cl)c2)c1=O | 629 | -10% (inactive) | -8.9% (inactive) | 140 | -41.7% (inactive) | 110 | -0.477 (inactive) | 4.8e-05 (inactive) | 0.00553 (inactive) | -3.21% (inactive) | 5.01% (inactive)
FC(F)(F)COc1nc(N2CCCCC2)nc(N2CCNCC2)n1 | 372 | -7.9% (inactive) | -3.5% (inactive) | 99.5 | 13.6% (inactive) | 109 | -0.321 (inactive) | -5.4e-05 (inactive) | 0.00559 (inactive) | 4.6% (inactive) | 21.6% (inactive)
COc1cc(NC(=O)Cc2cccs2)ccc1-n1cnnn1 | 299 | 0% (inactive) | -26.9% (inactive) | 100 | -50.9% (inactive) | 112 | -0.543 (inactive) | -3.6e-05 (inactive) | 0.00442 (inactive) | 18.4% (inactive) | 21.1% (inactive)
CCN(CCCNC(=O)c1cn(CC)c2ccc(S(=O)(=O)N(C)C)cc2c1=O)c1cccc(C)c1 | 587 | -12.9% (inactive) | 23.2% (inactive) | 106 | -62.7% (inactive) | 116 | -0.475 (inactive) | 8.6e-05 (inactive) | 0.00589 (inactive) | 5.55% (inactive) | 3.96% (inactive)
Cc1cc(C)cc(NC(=O)N2CCC(c3nc4ccccc4o3)CC2)c1 | 405 | 7.5% (inactive) | -19.5% (inactive) | 94.7 | -66.7% (inactive) | 110 | -0.494 (inactive) | 0.00013 (inactive) | 0.00524 (inactive) | 13.6% (inactive) | 18.7% (inactive)
CC(=O)OC(C(=O)NCc1ccco1)c1cccnc1 (stereo not drawn) | 609 | -36.2% (inactive) | -14.7% (inactive) | 105 | -9.7% (inactive) | 135 | -0.553 (inactive) | -7.1e-05 (inactive) | 0.00644 (inactive) | 13% (inactive) | 15.9% (inactive)
COC(=O)Cn1cnc2c(nnn2-c2ccc(C)cc2)c1=O | 257 | 8.9% (inactive) | -6.9% (inactive) | 100 | -78.1% (inactive) | 106 | -0.287 (inactive) | -3.1e-05 (inactive) | 0.00635 (inactive) | -7.22% (inactive) | 1.35% (inactive)
CCCCC(=NCCO)C1=C(O)C(C(=O)OC)C(C)(C)CC1=O (stereo not drawn) | 473 | 1.8% (inactive) | 0.5% (inactive) | 102 | -64.1% (inactive) | 167 | -0.407 (inactive) | 5e-05 (inactive) | 0.00804 (inactive) | 16.3% (inactive) | 18.4% (inactive)
CCOc1cc(C2C(C(=O)OC(C)C)=C(C)N=C3SCCC(=O)N32)ccc1OC(C)=O (stereo not drawn) | 284 | 5.8% (inactive) | 8.8% (inactive) | 105 | 1.9% (inactive) | 105 | -0.42 (inactive) | -0.000412 (inactive) | 0.00512 (inactive) | 11.7% (inactive) | 24% (inactive)
CC(=O)N1CCc2cc(S(=O)(=O)NC(CC(C)C)C(=O)N3CCn4c3nc3ccccc34)ccc21 (stereo not drawn) | 292 | 3.6% (inactive) | 8.8% (inactive) | 104 | 22.8% (inactive) | 63 | -0.329 (inactive) | 5e-05 (inactive) | 0.0063 (inactive) | 10.1% (inactive) | 9.41% (inactive)
O=C1c2ccccc2NC(c2ccco2)N1O (stereo not drawn) | 426 | 3% (inactive) | -3.7% (inactive) | 110 | -169% (inactive) | 132 | -0.579 (inactive) | -2.1e-05 (inactive) | 0.006 (inactive) | 8.36% (inactive) | 10.8% (inactive)
CSc1nnc(-c2cnccn2)n1C | 679 | -15.7% (inactive) | -6.5% (inactive) | 121 | -73.6% (inactive) | 109 | -0.603 (inactive) | -3.8e-06 (inactive) | 0.00641 (inactive) | 22.1% (inactive) | 25.7% (inactive)
COc1c2ccoc2nc2c(OC)c(OCC(O)C(C)(C)O)ccc12 (stereo not drawn) | 411 | -1.6% (inactive) | -14.6% (inactive) | 101 | -62.9% (inactive) | 138 | -0.11 (inactive) | -1.8e-05 (inactive) | 0.00374 (inactive) | 15.7% (inactive) | 7.86% (inactive)
C=CCOc1ccc(C2C(C(=O)c3ccco3)=C(O)C(=O)N2Cc2cccnc2)cc1 (stereo not drawn) | 341 | -7.7% (inactive) | -11.2% (inactive) | 107 | -61.9% (inactive) | 103 | -0.543 (inactive) | -0.000128 (inactive) | 0.00458 (inactive) | 17.4% (inactive) | 14.5% (inactive)
COc1ccccc1OCc1ccc(C(=O)OCC2CCCO2)o1 (stereo not drawn) | 640 | -5% (inactive) | -10.7% (inactive) | 73.2 | 0.1% (inactive) | 113 | -0.503 (inactive) | -0.000334 (inactive) | 0.00535 (inactive) | -10.8% (inactive) | -24.7% (inactive)
Cc1nc(=S)n(-c2ccccc2)[nH]1 | 638 | -5% (inactive) | 16.1% (inactive) | 113 | -31.2% (inactive) | 120 | -0.538 (inactive) | -1.9e-05 (inactive) | 0.00665 (inactive) | 11.3% (inactive) | 10.6% (inactive)
CS(=O)(=O)c1ncc(Cl)c(C(=O)Nc2ccc(N3CCOCC3)cc2)n1 | 351 | -2.1% (inactive) | -35.6% (inactive) | 112 | 24.9% (inactive) | 111 | -0.46 (inactive) | 2.2e-05 (inactive) | 0.00607 (inactive) | 21.4% (inactive) | 62.8% (active)
O=C(CCCn1c(=O)c2sccc2n(Cc2ccc(F)cc2)c1=O)NCc1ccco1 | 417 | -9.3% (inactive) | 3% (inactive) | 92.5 | -40.1% (inactive) | 106 | -0.583 (inactive) | -2.1e-06 (inactive) | 0.00594 (inactive) | 7.63% (inactive) | 15.5% (inactive)
CCN(CC)C(=O)CN(c1cc(Cl)ccc1OC)S(C)(=O)=O | 776 | -2.4% (inactive) | -2.7% (inactive) | 108 | 41.2% (inactive) | 96 | -0.577 (inactive) | 4.8e-07 (inactive) | 0.00573 (inactive) | 7.69% (inactive) | 10.1% (inactive)
Cc1cc(C)c2cc(CN(CC3CCCO3)C(=O)NC3CCCCC3)c(=O)[nH]c2c1 (stereo not drawn) | 598 | -21% (inactive) | -17.9% (inactive) | 109 | -28.1% (inactive) | 94 | -0.567 (inactive) | -5.6e-05 (inactive) | 0.0057 (inactive) | 16.7% (inactive) | 17.3% (inactive)
O=C(c1noc2c1CCc1ccccc1-2)N1CCOCC1 | 234 | -5.4% (inactive) | 18.9% (inactive) | 90.2 | -35.7% (inactive) | 120 | -0.572 (inactive) | 2.9e-06 (inactive) | 0.0064 (inactive) | -5.37% (inactive) | -37.8% (inactive)
CN(Cc1cccs1)c1ncnc2sccc12 | 549 | -11.6% (inactive) | -28.3% (inactive) | 101 | -38.6% (inactive) | 147 | -0.456 (inactive) | 2.8e-05 (inactive) | 0.00479 (inactive) | 7.29% (inactive) | -37.9% (inactive)
CC(=O)c1cc(-c2ccccc2)n(CC(=O)N2CCN(C3CCCC3)CC2)c1C | 407 | 8.8% (inactive) | 23.8% (inactive) | 81 | 25.1% (inactive) | 103 | -0.571 (inactive) | -7.1e-05 (inactive) | 0.00681 (inactive) | 13.3% (inactive) | 23.8% (inactive)
